According to ChEMBL document CHEMBL1152922, “7-O-methylkaempferol and -quercetin glycosides from the whole plant of Nervilia fordii” (J Nat Prod, 2009):
Active and inactive are the calls of the source. The calls are words filed in the database; no cut-off is given here.

Experiments:
[1] = Cytotoxicity against african green monkey Vero cells after 3 days by MTT assay; format: cell-based; conditions: chlorocebus sabaeus, read-out: MNCC
[2] = test system: Human alphaherpesvirus 1; test: Antiviral activity against HSV1 infected in african green monkey Vero cells assessed as total inhibitory concentration after 3 days by plaque reduction assay; format: functional
Method in brief: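 Vero cells seeded in 24-well plates and grown 24 h, then infected with 30 PFU HSV-1 in the presence of a range of sample concentrations. Samples were diluted in DMEM with 2% FBS at pH 7.2, and medium alone served as control. Wells were overlaid with 1% methylcellulose medium and incubated 3 days, then formalin-fixed and crystal violet-stained. Plaques were counted, and the 100%-inhibitory concentration was read from plots.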

[3] = test system: Human alphaherpesvirus 1; test: Antiviral activity against HSV1 infected in african green monkey Vero cells assessed as inhibition of virus-induced cytopathic effect after 3 days; conditions: Human alphaherpesvirus 1, Vero, 72 h

| IC50 [3] | SMILES | MNTC at 72 h [1] | Activity [2] |
| --- | --- | --- | --- |
| – | O=c1cc(-c2ccc(O)cc2)oc2c([C@@H]3O[C@H](CO)[C@@H](O)[C@H](O)[C@H]3O)c(O)c([C@@H]3O[C@H](CO)[C@@H](O)[C@H](O)[C@H]3O)c(O)c12 | 170 µM | inactive |
| – | COc1cc(O)c2c(=O)c(O[C@@H]3O[C@H](CO)[C@@H](O)[C@H](O)[C@H]3O)c(-c3ccc(O)c(OC)c3)oc2c1 | 200 µM | inactive |
| 4.3 µM | Nc1nc2c(ncn2COCCO)c(=O)[nH]1 [ACYCLOVIR] | 1110 µM | – |
| – | COc1cc(O)c2c(=O)c(O[C@@H]3O[C@H](CO)[C@@H](O)[C@H](O)[C@H]3O)c(-c3ccc(O[C@@H]4O[C@H](CO)[C@@H](O)[C@H](O)[C@H]4O)cc3)oc2c1 [COMPLANATUSIDE] | 320 µM | inactive |
| – | O=c1ccc2cc(O)c(O)cc2o1 [ESCULETIN] | 140 µM | 0.14 mM |
| – | COc1cc(O)c2c(=O)c(O[C@@H]3O[C@H](CO)[C@@H](O[C@@H]4OC[C@@H](O)[C@H](O)[C@H]4O)[C@H](O)[C@H]3O)c(-c3ccc(O)cc3)oc2c1 [NERVILIFORDIN A] | 170 µM | inactive |
| – | COc1cc(O)c2c(=O)c(O[C@@H]3O[C@H](CO)[C@@H](O[C@@H]4O[C@H](CO)[C@@H](O)[C@H](O)[C@H]4O)[C@H](O)[C@H]3O)c(-c3ccc(O)cc3)oc2c1 [NERVILIFORDIN B] | 160 µM | inactive |
| – | COc1cc(O)c2c(=O)c(O[C@@H]3O[C@H](CO)[C@@H](O[C@@H]4O[C@H](CO)[C@@H](O)[C@H](O)[C@H]4O)[C@H](O)[C@H]3O)c(-c3ccc(O)c(O)c3)oc2c1 [NERVILIFORDIN C] | 160 µM | inactive |
| – | COc1cc(O)c2c(=O)c(O)c(-c3ccc(O)c(OC)c3)oc2c1 [RHAMNAZIN] | 40 µM | inactive |
| – | COc1cc(O)c2c(=O)c(O)c(-c3ccc(O)c(O)c3)oc2c1 [RHAMNETIN] | 80 µM | inactive |
| – | COc1cc(O)c2c(=O)c(O)c(-c3ccc(O)cc3)oc2c1 [RHAMNOCITRIN] | 80 µM | inactive |
